Shown are actives, neighbours in structure and some others; about 2.6% of the full set was active somewhere.
NR1D1 modulator – modulators of Rev-erb alpha DNA binding, primary screen, biochemical, FITC-DNA, fluorescence polarization, uHTS; activity, % at 10 µM; 0.79% of 370,000 active; AID 1259318, 2017; Rev-erbα–FITC-DNA binding, 90 min;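 active = activity above about 14%, limit read from the data; passing the limit was not always enough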
NR2E3 ag-1 – NR2E3 agonists in two-hybrid cells, primary screen, cell-based, luminescence, CHO-S, Gal4-NCOR/VP16-NR2E3; luciferase; Photoreceptor-specific nuclear receptor (Homo sapiens), Q9Y5X4; inhibition of corepressor binding, % at 3.98 µM; 0.35% of 360,000 active;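 active = inhibition above the mean of all tested compounds plus 3 SD, cut at about 70% in these data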;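 also: higher means lower luciferase signal from less NR2E3 corepressor binding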
Target sequence (Q9Y5X4 whole entry, looked up, the tested form may be a part): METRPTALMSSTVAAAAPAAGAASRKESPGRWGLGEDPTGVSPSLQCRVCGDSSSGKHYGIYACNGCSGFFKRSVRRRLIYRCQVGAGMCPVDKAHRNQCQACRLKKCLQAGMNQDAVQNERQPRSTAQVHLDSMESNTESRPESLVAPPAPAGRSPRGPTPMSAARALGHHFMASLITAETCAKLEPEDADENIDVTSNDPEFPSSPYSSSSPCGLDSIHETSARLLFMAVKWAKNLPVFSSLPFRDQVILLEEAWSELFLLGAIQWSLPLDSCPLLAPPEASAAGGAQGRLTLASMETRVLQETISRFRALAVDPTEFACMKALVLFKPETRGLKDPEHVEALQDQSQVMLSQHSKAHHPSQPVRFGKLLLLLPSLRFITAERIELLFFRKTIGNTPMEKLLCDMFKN
NR2E3 ag-2 – inhibitors of NR2E3-RetCOR corepressor binding, primary screen, NR2E3 agonist project, biochemical, TR-FRET, GST-NR2E3, biotin-RetCOR; inhibition of corepressor binding, % at 4.78 µM; 1536-well; AID 2300, 2010; 0.12% of 320,000 active; Photoreceptor-specific nuclear receptor (Homo sapiens), Q9Y5X4;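 active = percent inhibition above the cutoff of mean plus 3 SD of all tested compounds, set per screening campaign, cut at about 20% in these data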
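System: GST-tagged NR2E3 plus biotinylated RetCOR corepressor; Buffer or medium: pH 7.5 Tris-based buffer; Probe or stimulus: RetCOR corepressor, biotinylated, 7 nM; Doses: compound at 4.8 µM, single dose; Schedule: 5 h incubation at 4 °C; Technique: time-resolved FRET; Evaluation: percent inhibition of TR-FRET ratio; Replication: one well per compound, singlicate testing.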
rCAG binder – binders of r(CAG) RNA repeats, primary screen, biochemical, fluorescence | r(CAG) RNA repeat, TO-PRO-1 dye displacement fluorescence | inhibition, % at 3 µM | 1.3% of 370,000 active;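 active = inhibition above the plate cutoff, the mean of all test compounds on that plate plus 3 SD, cut at about 35% in these data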;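 also: higher means more dye released from RNA so lower well fluorescence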
PG9 Ab binder – binders of HIV-1 gp120 antibody PG9, primary screen, biochemical, TR-FRET. AID 624416, 2012. HIV-1 gp120 / PG9 antibody interaction. 0.43% of 360,000 active. inhibition, % at 6.7 µM. TR-FRET gp120-PG9 antibody binding; in the data active = inhibition above about 8.5%
rCAG binder conf – small molecules binding CAG repeat RNA – biochemical, fluorescence, confirmation. r(CAG) RNA repeat, TO-PRO-1 dye displacement fluorescence. shares compounds with rCAG binder. AID 652065, 2013. 70% of 4,300 active. inhibition, % at 3 µM;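 active = inhibition above a per-plate cutoff, the mean inhibition of sample wells plus 3 SD, cut at about 35% in these data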;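 also: loss of TO-PRO-1 fluorescence as compound displaces dye from 1x1 AA loop RNA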
DNA CAG counter – displacement of TO-PRO-1 from CAG DNA duplex, counter-screen for rCAG RNA repeat binder project, biochemical, fluorescence, TO-PRO-1 dye, d(CAG) DNA oligo | inhibition, % at 3 µM | d(CAG) DNA oligo TO-PRO-1 dye displacement | shares compounds with rCAG binder | 94% of 4,300 active;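 active = inhibition above its plate's cutoff, the mean test-well inhibition plus 3 SD, cut at about 4.8% in these data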;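 also: hits displace the dye from DNA and so lower well fluorescence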
DNA CAG DR – inhibitors of DNA CAG/GTC TO-PRO-1 complex, dose response, counter-screen for rCAG RNA repeat binder project, biochemical, fluorescence, TO-PRO-1 dye; IC50, µM; 20% of 250 active; DNA CAG/GTC duplex TO-PRO-1 dye displacement fluorescence; shares compounds with rCAG binder; in the data active = IC50 below about 10 µM
Of the large screens only hits and unclear results are named; the others gave an inactive call (follow-up assays come after a bar, where shown).

COc1ccc2c(C)cc(SCC(=O)N3CCOCC3)nc2c1	none
CCCCCCCCN1C(=O)[C@@H](CC(=O)NCCC(C)C)C[C@@]2(C(=O)OC)C1=C[C@H](C1CCCC1)O[C@@H]2C	none (no result: NR2E3 ag-1, NR2E3 ag-2)
Cc1cc(C)c2nc(NNC(=O)c3cc(-c4cccs4)nc4ccccc34)sc2c1	rCAG binder 37.4 | rCAG binder conf 42.4 | DNA CAG counter 18.4
O=C(O)CCC(=O)N1N=C(c2cccs2)CC1c1cn(-c2ccccc2)nc1-c1ccccc1 (stereo not given)	rCAG binder 53.8 | rCAG binder conf 60.6 | DNA CAG counter 19.1
O=C(O)c1ccc(NC2=C/C(=N/S(=O)(=O)c3ccccc3)c3ccccc3C2=O)cc1	rCAG binder 60.7 (no result: NR2E3 ag-2) | rCAG binder conf 37.6 | DNA CAG counter 11.4
Cc1ccc(NC(=O)C(C)OC(=O)c2ccc(NS(=O)(=O)c3ccc(F)c(F)c3)cc2)cc1 (stereo not given)	rCAG binder 58.2 | rCAG binder conf 67.3 | DNA CAG counter 20.0
CCOc1cc(Br)cc(C(c2c(C(=O)O)[nH]c3ccccc23)c2c(C(=O)O)[nH]c3ccccc23)c1O	rCAG binder 95.3 | rCAG binder conf 84.0 | DNA CAG counter 59.0
Cc1ccc(N/N=C(/Sc2nnnn2-c2ccccc2)C(=O)c2ccccc2)cc1	rCAG binder 68 | rCAG binder conf 53 | DNA CAG counter 21 | DNA CAG DR inactive
Cc1ccc(S(=O)(=O)N2[C@@H](c3ccc(Br)cc3)C(C(=O)O)=CC[C@H]2c2ccc(Cl)cc2)cc1	rCAG binder 83 (no result: NR2E3 ag-2) | rCAG binder conf 82 | DNA CAG counter 53
O=C(O)CN1C(=O)/C(=C\c2cccc(OCc3ccc(Cl)cc3Cl)c2)SC1=S	rCAG binder 79 (no result: NR2E3 ag-2) | rCAG binder conf 85 | DNA CAG counter 58
COc1cccc(CNC(=O)COC(=O)c2ccc(Cl)s2)c1	none (no result: NR2E3 ag-2)
COc1ccc(OC)c(-c2csc(NC(=O)Cc3ccc(F)cc3)n2)c1	none
Cc1cc(C(N)=O)c2cc(Br)ccc2n1	none
Cc1[nH]n(-c2ccccc2)c(=O)c1N=Nc1ccccc1C(=O)O	none
CCc1cc2c(nc1CC)CCCN2S(=O)(=O)c1ccccc1C	none (no result: NR2E3 ag-1, NR2E3 ag-2)
COc1ccc(N(CC(=O)Nc2cc(OC)c(OC)cc2C(=O)O)S(=O)(=O)c2c(C)noc2C)cc1	rCAG binder 40.8 | rCAG binder conf inactive | DNA CAG counter inactive
Oc1ccc(Br)cc1/C=N/n1c(-c2ccccc2)n[nH]c1=S	none
Cc1ccc(OCC(=O)Nc2cc(NC(=O)COc3ccc(C)cc3)cc(C(=O)O)c2)cc1	rCAG binder 70 | rCAG binder conf 64 | DNA CAG counter 25
O=C(CCc1ccccc1)Nc1cc2c3c(c1)CCC(=O)N3CCC2	rCAG binder 41.6 | rCAG binder conf inactive | DNA CAG counter inactive
COCCN1Cc2cc(C(=O)OC)c3c(c2C1=O)c1ccccc1n3S(=O)(=O)c1ccc(C)cc1	none (no result: NR2E3 ag-1, NR2E3 ag-2)
COCc1cc(=O)n2[nH]c(-c3ccsc3-n3c(C)ccc3C)cc2n1	rCAG binder 40.5 | rCAG binder conf 39.4 | DNA CAG counter 17.4
O=C(COc1ccccc1Cl)Nc1ccccc1C(=O)Nc1cccc(C(=O)O)c1	rCAG binder 40 | rCAG binder conf inactive | DNA CAG counter inactive
COc1cccc(C2NC(=S)N(Cc3ccccc3)C(C)=C2C(C)=O)c1 (stereo not given)	none (no result: NR2E3 ag-1, NR2E3 ag-2)
O=C(Nc1ccc(Cl)c(Cl)c1)Nc1ccccc1C(=O)O	rCAG binder 61.0 | rCAG binder conf 50.8 | DNA CAG counter 10.6 | DNA CAG DR inactive
Fc1ccccc1/C=N/n1c(COc2ccccc2)n[nH]c1=S	none
CCCCOc1ccc(NC(=O)Nc2nnc(C)s2)cc1	rCAG binder 36.6 | rCAG binder conf inactive | DNA CAG counter 8.2
CCOc1ccc(-n2c(SCC(=O)Nc3ccc(S(=O)(=O)Nc4nccs4)cc3)nnc2-c2ccccc2)cc1	rCAG binder 80 (no result: NR2E3 ag-1, NR2E3 ag-2, PG9 Ab binder) | rCAG binder conf 72 | DNA CAG counter 38
COc1cc(C(=O)Nc2c(C(=O)O)[nH]c3ccc(C)cc23)cc(OC)c1OC	rCAG binder 53.8 (no result: NR2E3 ag-2) | rCAG binder conf inactive | DNA CAG counter 5.3
S=c1[nH]nc(-c2ccccc2)n1/N=C/c1cccc(Br)c1	none
Cc1nc2cc(-c3ccsc3-n3c(C)ccc3C)[nH]n2c(=O)c1Cl	rCAG binder 50.6 | rCAG binder conf 60.5 | DNA CAG counter 26.4
Cc1c(CCC(=O)O)c(=O)oc2cc3occ(-c4ccc(F)cc4)c3cc12	rCAG binder 47.5 | rCAG binder conf 44.2 | DNA CAG counter 12.3
Cc1ccccc1CN1CCCCC(NC(=O)c2cccc([N+](=O)[O-])c2)C1=O (stereo not given)	none (no result: NR2E3 ag-1, NR2E3 ag-2, PG9 Ab binder)
O=C(O)/C(=C/c1ccc(Cl)c([N+](=O)[O-])c1)c1ccc(S(=O)(=O)N2CCCCC2)s1	rCAG binder 89 (no result: NR2E3 ag-2) | rCAG binder conf 77 | DNA CAG counter 40
O=C(Nc1ccc(S(=O)(=O)Nc2ccccn2)cc1)c1ccc(Cl)cc1Cl	none
Cc1ccc(C2NC(=O)c3[nH]nc(-c4ccccc4)c32)cc1 (stereo not given)	none (no result: NR2E3 ag-1, NR2E3 ag-2)
O=S(=O)(Nc1ccc(S(=O)(=O)Nc2cccc3ccccc23)cc1)c1ccccc1	rCAG binder 35 | rCAG binder conf inactive | DNA CAG counter 5.5
O=C(CSCc1ccc(Cl)cc1)Nc1cccc(C(=O)Nc2ccccc2C(=O)O)c1	rCAG binder 76 | rCAG binder conf 83 | DNA CAG counter 43
O=C(O)c1ccccc1NS(=O)(=O)c1cccc(-n2sc3ccccc3c2=O)c1	rCAG binder 71.6 | rCAG binder conf 74.4 | DNA CAG counter 34.0 | DNA CAG DR 7.2
CC(C)N(Cc1c(O)ccc2c(=O)c(-c3ccc(Cl)cc3)coc12)C(C)C	rCAG binder 42 | rCAG binder conf inactive | DNA CAG counter 10
